Test results as given in ChEMBL document CHEMBL4680238, “Novel octapeptide-DTX prodrugs targeting MMP-7 as effective agents for the treatment of colorectal cancer with lower systemic toxicity” (Eur J Med Chem, 2020).

Columns and labels:
[1] = test system: SW-620; assay: Cytotoxicity against human SW-620 cells assessed as reduction in cell viability after 72 hrs by MTT assay; format: functional, cell-based; conditions: SW-620, 72 h
In short: (§1)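 Cells seeded at 5000/well and precultured 1 day. HCT116 grown in McCoy's 5A + 10% FBS; SW620 and HEK293 in DMEM + 10% FBS; CCD18Co in DMEM + 15% FBS. Compounds from 0.1 M DMSO stocks were tested at 10^-10 to 10^-4 mol/L in sixplicate: HCT116 and HEK293 for 48 h, SW620 and CCD18Co for 72 h, at 37 °C, 5% CO2. MTT (5 mg/mL) added for 4 h, then A570 read; IC50 estimated.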

[2] = test system: HCT-116; assay: Cytotoxicity against human HCT-116 cells assessed as reduction in cell viability after 48 hrs by MTT assay; format: functional, cell-based; conditions: HCT-116, 48 h; in short: as §1
[3] = test system: CCD-18Co; assay: Cytotoxicity against human CCD-18Co cells assessed as reduction in cell viability after 72 hrs by MTT assay; format: cell-based; in short: as §1
[4] = test system: HEK293; assay: Cytotoxicity against HEK293 cells assessed as reduction in cell viability after 48 hrs by MTT assay; format: cell-based; conditions: Homo sapiens, HEK293, 48 h; in short: as §1
[5] = test system: HCT-116; assay: Antitumour activity against human HCT-116 cells xenografted in BALB/c nude mouse assessed as tumour growth inhibition at 5 mg/kg, ip administered once for every 7 days for 14 days relative to control; format: functional; conditions: HCT-116, ip, 336 h, time 14 day, read-out: TGI
In short: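 Male BALB/c nude mice received s.c. HCT116 cells (2 × 10^6 in 0.2 mL PBS). Once tumours reached 100-200 mm3, mice were randomized into groups of six. Dosing was ip, 0.1 mL/10 g, once every 7 days, in DMSO 0.5%/castor oil 5%/ethanol 5%/saline 89.5%; vehicle controls got solvent. Caliper volume V = L×W²×0.52 read every 2-3 days. Tumours excised and weighed on day 14.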

[6] = Toxicity in BALB/c nude mouse xenografted with human HCT-116 cells assessed as reduction in body weight at 5 mg/kg, ip administered once for every 7 days for 14 days relative to control; format: organism-based; design: scale not given: the % may be the effect or the level left; conditions: in vivo, 336 h, time 14 day
In short: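 HCT116 s.c. xenografts in male BALB/c nude mice, n = 6 per group. Dosing was ip once every 7 days for 2 weeks in DMSO/castor oil/ethanol/saline; vehicle controls got solvent. Body weight recorded every other day or every three days. Weight loss taken at day 14. Mean ± SD.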

[7] = Toxicity in BALB/c nude mouse xenografted with human HCT-116 cells assessed as concentrated nucleus in liver at 5 mg/kg, ip administered once for every 7 days for 14 days by H and E staining based assay; format: organism-based; conditions: in vivo, 336 h, time 14 day
In short: (§2)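 At the end of the 14-day ip xenograft study (HCT116, BALB/c nude), heart and liver were collected from vehicle and molar-equivalent dose groups. Tissues fixed in 10% formalin in PBS and stained with H&E. Liver examined at 400×, heart at 100×.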

[8] = Toxicity in BALB/c nude mouse xenografted with human HCT-116 cells assessed as disordered myocardial fiber in heart at 5 mg/kg, ip administered once for every 7 days for 14 days by H and E staining based assay; format: organism-based; conditions: in vivo, 336 h, time 14 day; in short: as §2
[9] = Toxicity in BALB/c nude mouse xenografted with human HCT-116 cells assessed as inflammatory cell invasion in heart at 5 mg/kg, ip administered once for every 7 days for 14 days by H and E staining based assay; format: organism-based; conditions: in vivo, 336 h, time 14 day; in short: as §2
[10] = Toxicity in ip dosed Kunming mouse measured for 14 days; format: organism-based; conditions: in vivo, time 14 day
In short: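 Healthy Kunming mice of both sexes, 20 ± 2 g, randomised into 5 groups of 10 matched for weight and size. Compound given once intraperitoneally at 400, 300, 250 or 150 mg/kg in formulation solvent (0.5% DMSO, 5% castor oil, 5% ethanol, 89.5% saline), 0.1 mL per 10 g; vehicle controls received solvent. Deaths recorded daily for 14 days; LD50 by Bliss method.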

[11] = AUC (0 to t) in Sprague-Dawley rat at 5 mg/kg, iv measured up to 72 hrs by LC-MS/MS analysis; format: ADME, organism-based; design: route intravenous, dose 5 mg/kg, time <=72; conditions: in vivo
In short: (§3)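 Male SD rats (180-200 g), fasted 12 h with free water, n = 3 per group. Single tail-vein dose of 5 mg/kg in 0.5% DMSO/5% castor oil/5% ethanol/89.5% saline. Retro-orbital blood drawn 0.083-72 h with heparin. Plasma protein-precipitated with methanol containing paclitaxel internal standard, then analysed by LC-MS/MS. Parameters from non-compartmental analysis, mean ± SD. For the DTX group, parameters were calculated after converting dose to the molar equivalent of the prodrug.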

[12] = AUC (0 to infinity) in Sprague-Dawley rat at 5 mg/kg, iv measured up to 72 hrs by LC-MS/MS analysis; format: ADME, organism-based; design: route intravenous, dose 5 mg/kg, time <=72; conditions: in vivo, 72 h; in short: as §3
[13] = MRT (0 to infinity) in Sprague-Dawley rat at 5 mg/kg, iv measured up to 72 hrs by LC-MS/MS analysis; format: ADME, organism-based; conditions: in vivo; in short: as §3
[14] = Half life in Sprague-Dawley rat at 5 mg/kg, iv measured up to 72 hrs by LC-MS/MS analysis; format: ADME, organism-based; conditions: in vivo; in short: as §3
[15] = Apparent volume of distribution in Sprague-Dawley rat at 5 mg/kg, iv measured up to 72 hrs by LC-MS/MS analysis; format: ADME, organism-based; conditions: in vivo, read-out: Vz; in short: as §3
[16] = Apparent clearance in Sprague-Dawley rat at 5 mg/kg, iv measured up to 72 hrs by LC-MS/MS analysis; format: ADME, organism-based; conditions: in vivo, 5 mg/kg, 72 h; in short: as §3
[17] = Drug uptake in BALB/c nude mouse xenografted with human HCT-116 cells assessed as drug level in heart at 5 mg/kg, iv measured up to 24 hrs by LC-MS/MS analysis; format: ADME, organism-based; conditions: in vivo
In short: (§4)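 Male BALB/c nude mice bearing s.c. HCT116 tumours (200-300 mm3), 20 per group. Single tail-vein dose of 5 mg/kg. Five mice per group killed at 0.5, 4, 8 and 24 h and heart-perfused with PBS. Tissues homogenized in saline (4 µL/mg) and precipitated with methanol containing paclitaxel internal standard. Prodrug, released DTX and free DTX measured by LC-MS/MS.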

[18] = Drug uptake in BALB/c nude mouse xenografted with human HCT-116 cells assessed as drug level in liver at 5 mg/kg, iv measured up to 24 hrs by LC-MS/MS analysis; format: ADME, organism-based; conditions: in vivo; in short: as §4
[19] = Drug uptake in BALB/c nude mouse xenografted with human HCT-116 cells assessed as drug level in spleen at 5 mg/kg, iv measured up to 24 hrs by LC-MS/MS analysis; format: ADME, organism-based; conditions: in vivo; in short: as §4
[20] = Drug uptake in BALB/c nude mouse xenografted with human HCT-116 cells assessed as drug level in lung at 5 mg/kg, iv measured up to 24 hrs by LC-MS/MS analysis; format: ADME, organism-based; conditions: in vivo; in short: as §4
[21] = Drug uptake in BALB/c nude mouse xenografted with human HCT-116 cells assessed as drug level in kidney at 5 mg/kg, iv measured up to 24 hrs by LC-MS/MS analysis; format: ADME, organism-based; conditions: in vivo; in short: as §4
[22] = Drug uptake in BALB/c nude mouse xenografted with human HCT-116 cells assessed as drug level in tumour at 5 mg/kg, iv measured up to 24 hrs by LC-MS/MS analysis; format: ADME, organism-based, Neoplasm; conditions: in vivo; in short: as §4

Compound `CC(=O)O[C@@]12CO[C@@H]1C[C@H](O)[C@@]1(C)C(=O)[C@H](O)C3=C(C)[C@@H](OC(=O)[C@H](O)[C@@H](NC(=O)OC(C)(C)C)c4ccccc4)C[C@@](O)([C@@H](OC(=O)c4ccccc4)[C@H]21)C3(C)C` [DOCETAXEL ANHYDROUS] has an IC50 [1] of 0.02 µM, an IC50 [2] of 0.0035 µM and an IC50 [3] of 117 µM. For the same compound, the IC50 [4] was 19.7 µM, the inhibition in vivo at 5 mg/kg [5] was 42.7% and the Activity [6] was 13%. The Activity [7] was “Toxic”, the Activity [8] was “Toxic” and the Activity [9] was “Toxic”. For the same compound, the LD50 at 336 h [10] was 74.1 mg/kg, the AUC(0-t) at 72 h [11] was 930 ng·h/mL and the AUC [12] was 867 ng·h/mL. For the same compound, the MRT inf [13] was 3.76 h, the half-life [14] was 5.75 h and the Vd [15] was 22.6 L/kg. For the same compound, the “CL(app)” value [16] was 46 mL/min/kg, the Drug uptake [17] was “Active” and the Drug uptake [18] was “Active”. The Drug uptake [19] was “Active”, the Drug uptake [20] was “Active” and the Drug uptake [21] was “Active”. The Drug uptake [22] was “Active”.
